Measured values from ChEMBL document CHEMBL4028876, “Discovery of a Novel Piperidine-Based Inhibitor of Cholesteryl Ester Transfer Protein (CETP) That Retains Activity in Hypertriglyceridemic Plasma” (J Med Chem, 2017).

What was measured:
[1] = target: T1, Cholesteryl ester transfer protein (Homo sapiens, UniProt P11597); test: Inhibition of CETP in human plasma measured every 30 mins for 120 mins by fluorescence method
T1 sequence (P11597 whole entry): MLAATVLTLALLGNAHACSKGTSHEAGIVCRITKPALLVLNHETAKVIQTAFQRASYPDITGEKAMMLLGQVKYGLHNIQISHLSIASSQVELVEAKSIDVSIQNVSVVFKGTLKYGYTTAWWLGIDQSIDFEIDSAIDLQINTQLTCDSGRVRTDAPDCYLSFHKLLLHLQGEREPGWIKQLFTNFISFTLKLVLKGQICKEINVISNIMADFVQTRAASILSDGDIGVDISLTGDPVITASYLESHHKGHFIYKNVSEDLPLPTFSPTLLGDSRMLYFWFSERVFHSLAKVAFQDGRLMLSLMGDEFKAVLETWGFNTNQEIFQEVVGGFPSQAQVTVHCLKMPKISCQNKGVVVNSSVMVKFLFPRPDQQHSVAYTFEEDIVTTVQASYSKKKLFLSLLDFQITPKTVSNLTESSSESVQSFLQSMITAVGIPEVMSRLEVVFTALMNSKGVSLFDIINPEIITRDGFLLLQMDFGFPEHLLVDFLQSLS
In short: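 Pooled EDTA plasma from healthy male donors (final 50%) with compound in DMSO (final 1%). The reaction is started with fluorescent donor solution. Activity is the 30–90 min slope. IC50 is fitted to duplicate wells by a logistic equation.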

[2] = 1-Octanol-phosphate buffered saline partition coefficient, log D of compound at […] by tandem mass spectrometry method; type: physicochemical
[3] = Half life in Sprague-Dawley rat at 1 mg/kg, iv or 3 mg/kg, po by LC-ESI-MS/MS analysis; type: ADME, organism-based; settings: in vivo
In short: (§1)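 Conscious 7-week-old male Sprague-Dawley rats on standard diet with free water. Dosing is 1 mg/kg iv bolus in N-methylpyrrolidin-2-one/PEG 200, or 3 mg/kg oral suspension in 0.5% aqueous methylcellulose. Blood is sampled at various time points after administration.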

[4] = Clearance in Sprague-Dawley rat plasma at 1 mg/kg, iv or 3 mg/kg, po by LC-ESI-MS/MS analysis; type: ADME, organism-based; in short: as §1
[5] = Volume of distribution in Sprague-Dawley rat at 1 mg/kg, iv or 3 mg/kg, po by LC-ESI-MS/MS analysis; type: ADME, organism-based; settings: in vivo; in short: as §1
[6] = AUC (infinity) in Sprague-Dawley rat at 1 mg/kg, iv or 3 mg/kg, po by LC-ESI-MS/MS analysis; type: ADME, organism-based; settings: in vivo; in short: as §1
[7] = Oral bioavailability in Sprague-Dawley rat at 3 mg/kg by LC-ESI-MS/MS analysis; type: ADME, organism-based; settings: in vivo; in short: as §1
Cytochrome P450 3A4 [8] = target: T2, Cytochrome P450 3A4 (Homo sapiens, UniProt P08684); test: Inhibition of CYP3A4 (unknown origin) in the presence of midozolam; type: ADME
T2 sequence (P08684 whole entry): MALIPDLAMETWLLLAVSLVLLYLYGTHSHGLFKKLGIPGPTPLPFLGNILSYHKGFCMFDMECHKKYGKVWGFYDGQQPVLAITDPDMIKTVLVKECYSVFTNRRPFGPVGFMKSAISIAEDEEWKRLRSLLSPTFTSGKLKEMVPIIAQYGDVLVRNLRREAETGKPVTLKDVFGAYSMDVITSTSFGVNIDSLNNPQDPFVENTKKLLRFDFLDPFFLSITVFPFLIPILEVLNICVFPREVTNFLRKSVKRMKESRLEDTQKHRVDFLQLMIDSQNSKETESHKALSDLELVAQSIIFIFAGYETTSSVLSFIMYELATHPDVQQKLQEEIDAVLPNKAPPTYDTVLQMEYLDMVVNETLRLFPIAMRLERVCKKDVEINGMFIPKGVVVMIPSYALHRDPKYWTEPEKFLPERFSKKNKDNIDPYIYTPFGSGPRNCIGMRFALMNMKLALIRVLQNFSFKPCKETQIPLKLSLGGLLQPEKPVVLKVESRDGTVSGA

Cytochrome P450 3A4 [9] = target: T2, Cytochrome P450 3A4; test: Inhibition of CYP3A4 (unknown origin) in the presence of testosterone; type: ADME
Cytochrome P450 2D6 = Cytochrome P450 2D6 (Homo sapiens, UniProt P10635); test: Inhibition of CYP2D6 (unknown origin); type: ADME
Cytochrome P450 2D6, sequence (P10635 whole entry): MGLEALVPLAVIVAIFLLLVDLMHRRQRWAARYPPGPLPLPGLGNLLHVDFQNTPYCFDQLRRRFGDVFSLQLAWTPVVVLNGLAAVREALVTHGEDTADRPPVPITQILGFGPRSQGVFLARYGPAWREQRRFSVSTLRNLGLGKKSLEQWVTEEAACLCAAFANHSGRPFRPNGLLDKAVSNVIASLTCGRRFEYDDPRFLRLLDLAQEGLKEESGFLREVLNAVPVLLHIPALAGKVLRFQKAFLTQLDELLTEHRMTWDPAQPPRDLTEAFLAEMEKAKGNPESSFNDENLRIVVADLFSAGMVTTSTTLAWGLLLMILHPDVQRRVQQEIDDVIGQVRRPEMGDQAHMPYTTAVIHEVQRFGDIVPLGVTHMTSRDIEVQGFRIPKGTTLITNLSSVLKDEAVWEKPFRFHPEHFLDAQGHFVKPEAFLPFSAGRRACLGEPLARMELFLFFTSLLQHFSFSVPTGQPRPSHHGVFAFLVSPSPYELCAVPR

Cytochrome P450 2C9 = Cytochrome P450 2C9 (Homo sapiens, UniProt P11712); test: Inhibition of CYP2C9 (unknown origin); type: ADME
Cytochrome P450 2C9, sequence (P11712 whole entry): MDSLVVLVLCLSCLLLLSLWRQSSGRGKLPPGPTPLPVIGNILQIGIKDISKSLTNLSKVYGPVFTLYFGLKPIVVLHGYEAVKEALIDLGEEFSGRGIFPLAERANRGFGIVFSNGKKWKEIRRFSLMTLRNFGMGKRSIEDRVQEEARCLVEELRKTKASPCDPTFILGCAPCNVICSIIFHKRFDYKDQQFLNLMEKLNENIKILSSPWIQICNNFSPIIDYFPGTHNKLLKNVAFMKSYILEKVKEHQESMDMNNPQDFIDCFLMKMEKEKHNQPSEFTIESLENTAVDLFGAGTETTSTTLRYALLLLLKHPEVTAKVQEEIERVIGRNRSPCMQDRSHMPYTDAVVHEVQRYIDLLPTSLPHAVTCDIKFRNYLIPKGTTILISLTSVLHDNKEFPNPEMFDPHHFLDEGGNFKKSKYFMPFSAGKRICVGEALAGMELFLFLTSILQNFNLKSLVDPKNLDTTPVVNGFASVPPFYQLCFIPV

CC[C@@H]1C[C@H](N(Cc2cc(OC)cc(C(F)(F)F)c2)c2ncc(Br)cn2)C[C@H](Cc2ccccc2)N1C(=O)OC(C)(C)C (racemic)
IC50 [1]: > 10000 nM

CCC(CC)CC1(C(=O)Nc2ccccc2SC(=O)C(C)C)CCCCC1 [DALCETRAPIB]
IC50 [1]: 4100 nM
logD [2]: > 6

CC[C@@H]1C[C@H](N(Cc2cc(C(F)(F)F)cc(C(F)(F)F)c2)c2ncc(N3CCOCC3)cn2)C[C@H](CC)N1C(=O)O[C@H]1CC[C@H](C(=O)O)CC1
IC50 [1]: 150 nM
half-life [3]: 5.6 h
clearance [4]: 1.5 mL/min/kg
Vd [5]: 0.67 L/kg
AUC(0-inf) [6]: 28.5 µM·h
bioavailability [7]: 58%
IC50 (Cytochrome P450 3A4 [8]): 25000 nM
IC50 (Cytochrome P450 3A4 [9]): > 50000 nM
IC50 (Cytochrome P450 2D6): > 50000 nM
IC50 (Cytochrome P450 2C9): > 50000 nM

CC[C@@H]1C[C@H](N(Cc2cc(C(F)(F)F)cc(C(F)(F)F)c2)c2ncc(Br)cn2)C[C@H](Cc2ccccc2)N1C(=O)OC(C)(C)C
IC50 [1]: 77 nM

CCCC(=O)N1[C@H](CC)C[C@H](N(Cc2cc(C(F)(F)F)cc(C(F)(F)F)c2)c2ncc(Br)cn2)C[C@@H]1Cc1ccccc1 (racemic)
IC50 [1]: 510 nM

CC[C@@H]1C[C@H](N(Cc2cc(C(F)(F)F)cc(C(F)(F)F)c2)c2ncc(N3CCOCC3)cn2)C[C@H](CC)N1C(=O)OC(C)C
IC50 [1]: 60 nM
half-life [3]: 4.6 h
clearance [4]: 10 mL/min/kg
Vd [5]: 2.35 L/kg
AUC(0-inf) [6]: 2.75 µM·h
bioavailability [7]: 35%
IC50 (Cytochrome P450 3A4 [8]): 2200 nM
IC50 (Cytochrome P450 3A4 [9]): > 50000 nM
IC50 (Cytochrome P450 2D6): > 30000 nM
IC50 (Cytochrome P450 2C9): 6600 nM

CC[C@@H]1C[C@H](N(Cc2cc(C(F)(F)F)cc(C(F)(F)F)c2)c2ncc(Br)cn2)C[C@H](Cc2ccccc2)N1C(=O)OC(C)C (racemic)
IC50 [1]: 200 nM

CC[C@@H]1C[C@H](N(Cc2cc(C(F)(F)F)cc(C(F)(F)F)c2)c2ncc(Br)cn2)C[C@H](Cc2ccccc2)N1C(=O)OC(C)(C)C (racemic)
IC50 [1]: 160 nM

CC[C@@H]1C[C@H](N(Cc2cc(C(F)(F)F)cc(C(F)(F)F)c2)c2ncc(OC)cn2)C[C@H](Cc2ccccc2)N1C(=O)OC(C)(C)C (racemic)
IC50 [1]: 71 nM
